Source: PubChem BioAssay (several laboratories)
In the library only some 2.4% were active in any assay of this set; here they are far more common.
MC4R antag cAMP: human MC4R antagonism in cAMP assay; P32245; 0.48% of 360,000 active; MC4R-expressing cells, MTII-stimulated cAMP, LANCE TR-FRET; inhibition, % at 6.5 µM; AID 540295;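 active = inhibition above its plate's cutoff, the mean of tested wells on that plate plus 3 SD, cut at about 29% in these data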;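 note: 0% = Melanotan II alone and 100% = Melanotan II plus saturating MCL0020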
Target sequence (P32245 whole entry, looked up): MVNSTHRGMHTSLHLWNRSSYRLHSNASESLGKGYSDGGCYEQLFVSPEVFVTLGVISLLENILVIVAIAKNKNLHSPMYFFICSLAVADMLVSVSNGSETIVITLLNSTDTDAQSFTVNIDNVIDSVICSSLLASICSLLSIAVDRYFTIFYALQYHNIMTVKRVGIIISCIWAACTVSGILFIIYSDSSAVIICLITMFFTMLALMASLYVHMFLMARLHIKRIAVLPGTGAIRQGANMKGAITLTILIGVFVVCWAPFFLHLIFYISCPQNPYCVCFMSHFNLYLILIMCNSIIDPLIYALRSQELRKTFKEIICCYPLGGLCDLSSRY
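System – human MC4R-expressing U2OS cells · Also added – Melanotan II · Dosing – one concentration, 6.5 µM nominal · Timing – 30-min compound, 1-h challenge, 1-h detection, room temperature · Measured by – Eu-cAMP/anti-cAMP TR-FRET, emission 671 nm · Replicates – singlicate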
TbMetRS inhib: blocks T. brucei methionyl-tRNA synthetase activity; purified T. brucei MetRS, ATP depletion, Kinase-Glo luminescence; inhibition, % at 11.9 µM; 0.4% of 360,000 active; AID 624268;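 active = inhibition above a per-plate cutoff of the control wells' mean inhibition plus 3 SD, cut at about 5.5% in these data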;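 note: 0% = DMSO wells median and 100% = median of wells with control inhibitor compound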
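Test system: purified T. brucei MetRS enzyme. Also added: ATP, methionine and E. coli bulk tRNA substrates. Compound: 11.9 µM single point. Schedule: 15 min enzyme-compound preincubation, 2 h reaction, 10 min detection, 25 °C. Signal: luciferase luminescence of residual ATP, Kinase-Glo. Evaluation: percent inhibition versus plate control medians. Controls: DMSO wells, low control.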
aDG glyco up: increases alpha dystroglycan glycosylation. AID 624168. activation, % at 10 µM. 0.22% of 360,000 active. Pro5-aDG cells, alpha-DG glycosylation AlphaScreen (IIH6); 0% Pro5, 100% B10-LARGE cell signal;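 active = activation of at least 8% versus controls, or a plate z-score of at least 8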;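 note: Pro5 are CHO cells carrying HIG-tagged alpha-DG that lacks glycosylation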
NTR1 agonist: activates human neurotensin receptor 1 | 0.17% of 330,000 active | activation, % at 20 µM | P30989 | AID 493036 | NTR1-U2OS beta-arrestin-GFP spot imaging, agonist mode;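 active = activation at or above 40% of the spot to cytoplasm intensity ratio, with at least 20 cells analyzed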;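 note: 0% = DMSO without peptide and 100% = 100 nM NTR1 peptide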
Target sequence (P30989 whole entry, looked up): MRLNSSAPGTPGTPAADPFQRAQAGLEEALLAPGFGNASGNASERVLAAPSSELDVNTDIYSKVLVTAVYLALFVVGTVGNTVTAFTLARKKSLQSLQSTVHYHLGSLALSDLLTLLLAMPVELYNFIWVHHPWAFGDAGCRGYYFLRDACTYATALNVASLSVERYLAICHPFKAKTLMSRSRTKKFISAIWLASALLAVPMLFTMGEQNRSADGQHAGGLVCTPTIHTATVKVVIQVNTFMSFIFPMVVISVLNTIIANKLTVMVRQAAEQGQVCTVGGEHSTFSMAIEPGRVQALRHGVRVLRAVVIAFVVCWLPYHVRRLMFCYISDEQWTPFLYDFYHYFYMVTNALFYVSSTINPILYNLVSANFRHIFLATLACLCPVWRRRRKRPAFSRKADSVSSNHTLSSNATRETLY
H9c2 TAG inh: triacylglycerol accumulation inhibition; inhibition, % at 12.5 µM; H9c2 cells, Nile Red lipid (TAG) fluorescence; cells loaded with 200 µM oleic acid; 0.66% of 230,000 active; AID 651582;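 active = pattern-corrected inhibition of lipid staining of at least 50% with the nuclear-stain viability signal not falling by more than 50%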;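 note: 0% = DMSO wells and 100% = triacsin C control wells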
MC4R barr agon: human MC4R agonism via beta-arrestin; U2OS MC4R beta-arrestin complementation, luminescence; percent of melanotan II response, DMSO zero; activation, % at 8.9 µM; 0.98% of 360,000 active; AID 540308;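 active = activation above a per-plate cutoff, the mean activation of sample wells on that plate plus 3 SD, cut at about 8% in these data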
MC4R barr ag: human MC4R beta-arrestin agonism confirmation; shares compounds with MC4R barr agon; U2OS MC4R beta-arrestin recruitment, luminescence; scaled DMSO 0%, Melanotan II 100%; activation, % at 8.9 µM; 31% of 2,400 active; AID 602192;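 active = mean activation across replicates above the hit cutoff set in the earlier primary screen, cut at about 8% in these data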
MOR DOR agonist: activates mu-delta opioid heterodimer, MC4R agonist counter-screen | U2OS PathHunter beta-arrestin, beta-gal luminescence; percent of deltorphin B response, DMSO zero | 5.8% of 2,400 active | activation, % at 9.2 µM | AID 602194 | shares compounds with MC4R barr agon;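 active = mean activation across replicates exceeds the hit threshold derived in the earlier primary screen, cut at about 18% in these data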;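 note: 100% = deltorphin B at 0.9 µM final and 0% = DMSO alone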
An asterisk follows results filed as active; x = no result shown.

SMILES	MC4R antag cAMP	TbMetRS inhib	aDG glyco up	NTR1 agonist	H9c2 TAG inh	MC4R barr agon	MC4R barr ag	MOR DOR agonist
COc1ccccc1N(CC(=O)N/N=C/c1ccc(OCC(=O)NCc2ccco2)cc1)S(=O)(=O)c1ccc(C)cc1	7.9	-0.8	0.5	1.1	5.8	-0.7	x	x
COc1ccc(Nc2c(-c3ccc(F)cc3)nc3nc(C)cc(C)n23)cc1	x	-0.6	0.0	x	x	x	x	x
O=C(CNC(=O)C12CC3CC(CC(C3)C1)C2)NCc1ccccc1	2.6	-0.4	0.1	0.9	-16.1	-0.3	x	x
COc1ccc(CNC(=O)CCCCCn2c(SCC#N)nc3cc4c(cc3c2=O)OCO4)cc1	8.3	-0.1	0.3	4.2	x	19.3*	-1.5	3.4
CCOC(=O)c1c(NC(=S)Nc2ccc(F)cc2)sc2c1CCC2	4.4	0.5	-0.4	12.9	7.2	11.2*	8.5*	4.2
O=C(/C(=N/N=C/c1ccc(O)c(O)c1)c1ccccc1)c1ccccc1	17.0	0.7	-0.4	5.6	2.8	10.1*	2.9	11.4
O=C(Nc1ccccc1)Nc1ccccc1C(=O)NCC1CC1	-3.2	-0.5	-0.1	-0.9	8.2	4.7	x	x
Cc1nc(NC(=O)CSc2nc3cccnc3n2Cc2ccccc2)sc1C	-3.0	-0.3	1.5	13.9	0.8	26.2*	3.1	7.9
C1CCCN(c2nc3nonc3nc2N2CCCCCC2)CC1	-0.1	-1.3	-0.2	1.6	4.3	-0.2	x	x
NNC(=O)CSc1cccc2cccnc12	18.9	0.3	-0.1	0.0	x	-3.2	x	x
COc1cc2nc(SCC(N)=O)n(CCC3=CCCCC3)c(=O)c2cc1OC	6.5	-0.1	-0.1	6.8	x	12.1*	8.4*	5.9
O=C(Nc1nccs1)c1csc([C@H]2C[C@H](O)[C@@H](CO)O2)n1	1.6	0.0	0.1	x	4.4	0.7	x	x
Cc1ccccc1OC1(C)CCN(Cc2ccc(-c3ccccn3)cc2)C1 (configuration not stated)	9.3	-0.4	0.7	x	-9.1	15.3*	3.5	7.7
Brc1cccc(-c2nc3c4ccccc4ccn3c2Cc2ccccc2)c1	x	0.1	1.3	x	x	x	x	x
Cc1ccc(C)c(SCC(=O)OC/C(O)=C(\C#N)c2nc3ccccc3[nH]2)c1	-9.9	-1.1	2.4	x	19.1	16.5*	-1.3	11.7
Cc1cc(C(=O)Nc2nc(-c3ccccn3)cs2)ccc1[N+](=O)[O-]	17.9	0.1	3.5	4.8	-1.9	-2.4	x	x
O=C1CC(SC(=NCc2ccc3c(c2)OCO3)Nc2ccccc2)C(=O)N1c1ccccc1 (configuration not stated)	5.2	-0.2	0.0	2.0	x	21.4*	1.5	9.0
Cc1cccc(C)c1NC(=O)C1(C)CN(S(C)(=O)=O)CC(=O)N1C1CC1 (configuration not stated)	x	0.3	0.1	x	x	x	x	x
CN(C)c1ncnc2c1nnn2C1OC(CO)C(O)C1O (configuration not stated)	14.1	-0.3	-0.4	x	43.2	1.0	x	x
CCOc1ccc(-c2nc3scc(-c4cccs4)c3c(=O)[nH]2)cc1	-2.3	0.2	-0.5	5.2	3.5	27.7*	12.5*	1.8
C/C=C(/C)C(=O)OC1CC(C)(C)C[C@H]2C3=CC[C@@H]4[C@@]5(C)CCC(O[C@@H]6O[C@@H](C(=O)O)[C@@H](O)C(O[C@@H]7OC[C@H](O)[C@@H](O)[C@@H]7O[C@@H]7OC(CO)C(O)[C@@H](O)[C@@H]7O)C6O[C@@H]6OC(CO)C(O)C(O)C6O)[C@@](C)(CO)[C@@H]5CC[C@]4(C)[C@]3(C)CC(O)[C@@]12CO (some centres not stated)	26.8	0.3	0.6	8.3	5.8	9.9*	8.6*	4.3
CCc1nnc(NC(=O)CSc2ncnc3scc(-c4ccc(C)cc4)c23)s1	12.5	0.1	-0.3	6.8	9.3	11.4*	13.6*	4.0
COc1ccc(N2CCN(c3ncnc4c3cnn4-c3ccc(C)cc3C)CC2)cc1	0.9	-1.0	1.9	3.3	x	-1.9	x	x
CCOC(=O)C1=C(c2ccccc2)NC(N)=NC1c1ccc(OCc2ccc(Cl)cc2)c(OC)c1 (configuration not stated)	10.4	-1.1	0.0	24.4	13.5	11.7*	11.0*	17.1
COc1ccc(NC(=O)c2cc3c(Cl)nc4ccccc4c3s2)cc1OC	4.6	0.3	0.2	13.9	x	10.7*	7.2	7.9
SMILES	MC4R antag cAMP	TbMetRS inhib	aDG glyco up	NTR1 agonist	H9c2 TAG inh	MC4R barr agon	MC4R barr ag	MOR DOR agonist
COc1c(F)c(F)c(C(=O)Nc2ccc(N3CCN(Cc4ccccc4)CC3)cc2)c(F)c1F	12.9	0.0	2.1	10.4	x	11.2*	2.1	4.5
Cc1onc(-c2ccccc2)c1C(=O)NCc1ccc2c(c1)OCO2	17.5	-0.2	0.2	0.1	x	-0.4	x	x
O=C(C[C@H]1C(=O)N(CCc2ccccc2)C[C@@H]1Cc1ccccc1)Nc1ccc(Br)cc1	6.9	3.7	0.4	x	-4.6	2.9	x	x
CC(=O)N(C1=C(N2CCOCC2)C(=O)c2ccccc2C1=O)c1ccc(C(=O)O)cc1	-3.7	0.0	0.1	1.8	-1.3	1.2	x	x
O=C(N/N=C/c1ccccc1)c1ccc(OCc2ccccc2)cc1	0.2	-0.6	0.1	2.9	6.5	11.9*	3.2	4.3
CCCCCCCCCCCC1N=C(N)NC(CCCO)=C1C(=O)OC (configuration not stated)	6.6	-0.6	0.4	x	41.0	12.5*	25.6*	5.3
COc1cccc(-c2cc(CNC(=O)[C@H]3O[C@@H](n4cnc5c(N)ncnc54)[C@H](O)[C@@H]3O)no2)c1	x	4.4	-0.2	x	x	x	x	x
CCC(C(=O)NCc1ccccc1)n1c(-c2cccs2)nc2ccccc21 (configuration not stated)	x	-0.1	0.1	x	x	x	x	x
CCOC(=O)c1c(C)[nH]c(C(=O)Cn2nnc(-c3ccccc3)n2)c1C	2.2	-0.3	1.0	-0.1	-58.7	13.2*	2.5	9.5
Cc1ccc(C(OCC(O)CNCc2ccc(F)cc2)c2ccccc2)cc1 (configuration not stated)	6.6	-1.1	0.6	32.9	x	14.1*	23.5*	13.8
CCCCNS(=O)(=O)c1ccc(NS(=O)(=O)c2c(C)cc(C)cc2C)cc1	1.2	-1.0	0.4	10.4	x	11.6*	6.8	3.6
COc1ccc(-c2nc(NC(=O)c3n[nH]c(=O)c4ccccc34)sc2C)cc1	5.2	0.9	0.6	5.5	x	14.4*	5.7	4.3
Cc1ccc(S(=O)(=O)N2C(c3ccccc3)CC(=O)C3CN(S(=O)(=O)c4ccc(Cl)cc4)C(c4ccccc4)CC32)cc1 (configuration not stated)	x	-0.9	-0.3	x	x	x	x	x
CCCc1cc(=O)oc2cc(C)cc(OCC(=O)NCc3cccnc3)c12	5.4	0.3	-0.1	-0.4	x	-1.0	x	x
